This note sets out measurements from ChEMBL document CHEMBL4422635, “Structure-Based Discovery of a Subtype-Selective Inhibitor Targeting a Transient Receptor Potential Vanilloid Channel” (J Med Chem, 2019).

The target of data set [1] is Transient receptor potential cation channel subfamily V member 1 (Mus musculus) (UniProt Q704Y3). The data set is described as follows: Antagonist activity at mouse TRPV1 expressed in HEK293T cells assessed as inhibition of 2-APB evoked currents at 3 to 10 uM -60 mV holding potential by whole-cell patch clamp assay. In kind it is cell-based. The gist of the method: (§1)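 Whole-cell voltage clamp of transiently transfected HEK293T cells co-expressing GFP, recorded 36-96 h post-transfection. Hold -60 mV; pipettes 3-7 MΩ. Bath 165 mM NaCl, 10 mM HEPES pH 7.3; pipette 140 mM KCl, 10 mM HEPES pH 7.3. Room temperature (~25 °C). IC50 from Hill fits of I/I0, the current ratio after vs before inhibitor; mean ± SEM.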

Data set [2] concerns T1, Transient receptor potential cation channel subfamily V member 2 (Mus musculus), Q9WTR1 [F467S].
T1 sequence (whole entry): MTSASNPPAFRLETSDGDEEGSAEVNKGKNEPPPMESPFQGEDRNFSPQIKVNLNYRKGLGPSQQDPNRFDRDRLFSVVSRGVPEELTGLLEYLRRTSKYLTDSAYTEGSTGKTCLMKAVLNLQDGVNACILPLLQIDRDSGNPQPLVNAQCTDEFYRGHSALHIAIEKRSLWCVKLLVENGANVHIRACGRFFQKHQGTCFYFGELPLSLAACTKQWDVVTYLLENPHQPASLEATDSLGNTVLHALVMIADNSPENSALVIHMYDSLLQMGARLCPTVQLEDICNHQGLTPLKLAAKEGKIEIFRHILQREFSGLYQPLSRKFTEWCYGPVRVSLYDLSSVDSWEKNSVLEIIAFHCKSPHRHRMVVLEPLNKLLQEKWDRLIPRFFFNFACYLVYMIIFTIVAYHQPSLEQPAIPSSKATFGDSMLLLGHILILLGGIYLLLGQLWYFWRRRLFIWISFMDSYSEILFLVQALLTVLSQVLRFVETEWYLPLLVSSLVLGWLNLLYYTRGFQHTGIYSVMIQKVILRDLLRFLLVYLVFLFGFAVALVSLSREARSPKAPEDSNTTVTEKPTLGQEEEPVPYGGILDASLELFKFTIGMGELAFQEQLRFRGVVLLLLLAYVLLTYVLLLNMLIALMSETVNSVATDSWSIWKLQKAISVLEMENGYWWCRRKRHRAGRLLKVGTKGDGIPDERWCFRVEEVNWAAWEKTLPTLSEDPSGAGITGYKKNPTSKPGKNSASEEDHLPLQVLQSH
The data set is described as follows: Antagonist activity at mouse TRPV2 F467S mutant expressed in HEK293T cells assessed as inhibition of 2-APB evoked currents at -60 mV holding potential by whole-cell patch clamp assay. In kind it is cell-based. An outline of the steps: as §1

Data set [3] deals with Transient receptor potential cation channel subfamily V member 1 (Mus musculus), Q704Y3 [S513F,T551L]. The data set is described as follows: Antagonist activity at mouse TRPV1 S513F/T551L double mutant expressed in HEK293T cells assessed as inhibition of 2-APB evoked currents at 0.3 to 10 uM at -60 mV holding potential by whole-cell patch clamp assay. It counts as cell-based. The gist of the method:
as §1

For data set [4], the system named is Transient receptor potential cation channel subfamily V member 1 (Mus musculus), Q704Y3 [S513F]. Description: Antagonist activity at mouse TRPV1 S513F mutant expressed in HEK293T cells assessed as inhibition of 2-APB evoked currents at 0.3 to 10 uM at -60 mV holding potential by whole-cell patch clamp assay. It counts as cell-based. An outline of the steps:
as §1

In data set [5] the test system is Transient receptor potential cation channel subfamily V member 1 (Mus musculus), Q704Y3 [T551L]. The data set is described as follows: Antagonist activity at mouse TRPV1 T551L mutant expressed in HEK293T cells assessed as inhibition of 2-APB evoked currents at > 1 uM at -60 mV holding potential by whole-cell patch clamp assay. In kind it is cell-based. The gist of the method:
as §1

Data set [6] relates to PC-3M. Description: Antimetastatic activity in human PC3M cells at 5 to 20 uM after 24 hrs by transwell migration assay. In kind it is functional, cell-based. The gist of the method:
(§2)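 PC-3M cells kept in RPMI 1640 with 10% FBS at 37 °C, 5% CO2.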

For data set [7], the system named is PC-3M. The data set is described as follows: Cytotoxicity against human PC3M cells assessed as reduction in cell viability up to 20 uM after 48 hrs by SRB assay. In kind it is cell-based. The gist of the method: as §2
The species named for the next data set is Mus musculus. The data set is described as follows: Antagonist activity at mouse LPA-induced TRPV2/LPAR1 expressed in HEK293T cells assessed as inhibition of 2-APB evoked currents at 1 uM after 3 mins in presence of AM966 by whole-cell patch clamp assay. It counts as cell-based. The gist of the method:
as §1

In data set [8] the test system is T2, Transient receptor potential cation channel subfamily V member 2 (Mus musculus), Q9WTR1 [F467A].
T2 sequence (whole entry): T1 sequence (whole entry) with S467A
The data set is described as follows: Antagonist activity at mouse TRPV2 F467A mutant expressed in HEK293T cells assessed as inhibition of 2-APB evoked currents at -60 mV holding potential by whole-cell patch clamp assay. It counts as cell-based. The gist of the method: as §1

Residue numbers refer to the chain shown, from its start. Activity calls are given as the source filed them. The rule behind the calls is not given here.

Sequence of Transient receptor potential cation channel subfamily V member 1 (Mus musculus), Q704Y3 [S513F] (Q704Y3 whole entry S513F): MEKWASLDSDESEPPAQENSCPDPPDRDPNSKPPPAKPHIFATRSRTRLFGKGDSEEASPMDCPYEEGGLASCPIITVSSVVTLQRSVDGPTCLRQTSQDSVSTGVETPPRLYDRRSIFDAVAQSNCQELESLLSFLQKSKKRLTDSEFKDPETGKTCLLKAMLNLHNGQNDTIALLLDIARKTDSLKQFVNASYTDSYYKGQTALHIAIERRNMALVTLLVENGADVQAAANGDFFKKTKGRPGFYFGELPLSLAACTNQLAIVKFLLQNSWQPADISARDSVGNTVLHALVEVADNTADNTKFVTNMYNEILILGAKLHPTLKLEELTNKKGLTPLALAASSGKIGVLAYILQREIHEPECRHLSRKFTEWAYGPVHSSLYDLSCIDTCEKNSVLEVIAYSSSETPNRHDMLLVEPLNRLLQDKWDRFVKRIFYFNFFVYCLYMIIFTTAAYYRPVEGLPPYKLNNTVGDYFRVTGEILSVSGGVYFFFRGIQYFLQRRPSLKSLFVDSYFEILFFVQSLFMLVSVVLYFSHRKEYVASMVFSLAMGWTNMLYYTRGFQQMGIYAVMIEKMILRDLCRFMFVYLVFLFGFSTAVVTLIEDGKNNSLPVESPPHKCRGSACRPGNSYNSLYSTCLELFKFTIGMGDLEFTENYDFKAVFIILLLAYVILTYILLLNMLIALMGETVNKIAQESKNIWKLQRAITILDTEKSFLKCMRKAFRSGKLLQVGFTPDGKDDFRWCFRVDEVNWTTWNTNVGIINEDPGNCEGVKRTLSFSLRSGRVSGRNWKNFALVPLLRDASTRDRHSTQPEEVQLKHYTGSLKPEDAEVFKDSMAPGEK
Sequence of Transient receptor potential cation channel subfamily V member 1 (Mus musculus), Q704Y3 [S513F,T551L] (Q704Y3 whole entry S513F/T551L): as the sequence (Q704Y3 whole entry S513F) above, with T551L counted along it
Sequence of Transient receptor potential cation channel subfamily V member 1 (Mus musculus) (Q704Y3 whole entry): as the sequence (Q704Y3 whole entry S513F) above, with F513S counted along it
Sequence of Transient receptor potential cation channel subfamily V member 1 (Mus musculus), Q704Y3 [T551L] (Q704Y3 whole entry T551L): as the sequence (Q704Y3 whole entry S513F) above, with F513S, T551L counted along it

Take `CCCN(C)c1cc(C(F)(F)F)nc(SCCC(=O)NCc2ccco2)n1`: the inhibition entry (in [1]; in data set [2]; in data set [4]; in the data set filed under Mus musculus; in data set [8]) was “inactive” in each case. For the same compound, the inhibition entry in [3] and in [5] was “Active” in each case. Also, the result in the data set with PC-3M [6] was Active. For the same compound, in the data set with PC-3M [7], the Activity result is listed as “Non-Toxic”.
